The text below walks through data of ChEMBL document CHEMBL4196063, “A novel synthetic peptide inspired on Lys49 phospholipase A2 from Crotalus oreganus abyssus snake venom active against multidrug-resistant clinical isolates” (2018).

The source made the active and inactive calls. The calls are words filed in the database; no cut-off is given here. Where a SMILES comes first, the peptide text is derived from it.

The subject of experiment [1] is Pseudomonas aeruginosa. In words: Antibacterial activity against Pseudomonas aeruginosa 31NM at 5.95 to 190 uM after 24 hrs by CLSI broth microdilution method. It counts as functional, organism-based. The essentials:
(§1)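 Strains were kept frozen in MHB with 20% glycerol, subcultured in MHB, and grown on Mueller Hinton agar at 37 °C for a day. Peptide was dissolved in medium and serially diluted into MHB in 96-well plates, then bacterial suspension was added (1 × 10⁸ CFU/ml). Plates were held at 37 °C for 24 h and growth inhibition read at 595 nm. Runs were done at least three times, mean ± SD.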
In general terms: Dilution methods test growth across graded concentrations, often in twofold steps.

For experiment [2], the system named is Pseudomonas aeruginosa. Nature of the experiment: Growth inhibition of Pseudomonas aeruginosa 31NM at 5.95 uM after 24 hrs by CLSI broth microdilution method. It counts as functional. The following applies: read-out: GI. Summed up:
(§2)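 Broth microdilution per CLSI. Peptide dissolved in Mueller Hinton broth and serially diluted (5.95–190 μM tested) in MHB. Bacteria were subcultured in MHB and grown on Mueller Hinton agar at 37 °C for a day, then added at 1 × 10⁸ CFU/ml. Incubation 37 °C for 24 h, with growth read at 595 nm. Antibiotic positive and medium negative controls. At least three runs, mean ± SD.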

The subject of experiment [3] is Escherichia coli. In words: Antibacterial activity against Escherichia coli ATCC 25922 at 575 uM after 24 hrs by agar well diffusion assay. The experiment is classed as functional, organism-based. Summed up:
(§3)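 Agar well diffusion followed Bauer/CLSI with minor changes. Strains were subcultured in MHB and grown on Mueller Hinton agar at 37 °C for a day. Wells were punched aseptically, and 100 μl of peptide in PBS (575 μM) was placed in each well. Plates were incubated at 37 °C for 24 h and inhibition halo diameters measured by caliper. Commercial antibiotics served as positive control, with at least three runs.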
In general terms: In agar diffusion tests the substance spreads into inoculated agar from a disc or well.

The test system of experiment [4] is Staphylococcus aureus. In words: Antibacterial activity against Staphylococcus aureus BEC9393 at 5.95 to 190 uM after 24 hrs by CLSI broth microdilution method. The experiment is classed as functional, organism-based. The essentials: as §1
Experiment [5] deals with Pseudomonas aeruginosa. Nature of the experiment: Antibacterial activity against Pseudomonas aeruginosa ATCC 27853 at 575 uM after 24 hrs by agar well diffusion assay. The experiment is classed as functional, organism-based. Summed up: as §3
Experiment [6] deals with Staphylococcus aureus. Nature of the experiment: Antibacterial activity against Staphylococcus aureus BEC9393 at 575 uM after 24 hrs by agar well diffusion assay. The experiment is classed as functional, organism-based. The essentials: as §3
Experiment [7] relates to Staphylococcus aureus. Nature of the experiment: Antibacterial activity against Staphylococcus aureus rib1 at 5.95 to 190 uM after 24 hrs by CLSI broth microdilution method. The experiment is classed as functional, organism-based. Summed up: as §1
Experiment [8] concerns Pseudomonas aeruginosa. In words: Growth inhibition of Pseudomonas aeruginosa ATCC 27853 at 5.95 uM after 24 hrs by CLSI broth microdilution method. The experiment is classed as functional. The following applies: ATCC 27853, 24 h, read-out: GI. The essentials: as §2
Experiment [9] deals with Escherichia coli. Nature of the experiment: Antibacterial activity against Escherichia coli ATCC 25922 at 5.95 to 190 uM after 24 hrs by CLSI broth microdilution method. The experiment is classed as functional, organism-based. Summed up: as §1
The test system of experiment [10] is Pseudomonas aeruginosa. Nature of the experiment: Antibacterial activity against Pseudomonas aeruginosa 31NM at 575 uM after 24 hrs by agar well diffusion assay. It counts as functional, organism-based. Summed up: as §3
Experiment [11] concerns Pseudomonas aeruginosa. In words: Antibacterial activity against Pseudomonas aeruginosa ATCC 27853 at 5.95 to 190 uM after 24 hrs by CLSI broth microdilution method. The experiment is classed as functional, organism-based. Summed up: as §1
Experiment [12] concerns Staphylococcus aureus. In words: Antibacterial activity against Staphylococcus aureus rib1 at 575 uM after 24 hrs by agar well diffusion assay. The experiment is classed as functional, organism-based. Summed up: as §3

In the case of `CC[C@H](C)[C@H](NC(=O)[C@H](CCCNC(=N)N)NC(=O)[C@H](Cc1ccc(O)cc1)NC(=O)[C@H](CCCCN)NC(=O)[C@@H](N)CCCCN)C(=O)N[C@@H](Cc1ccc(O)cc1)C(=O)N1CCC[C@H]1C(=O)N[C@@H](CCCCN)C(=O)N[C@@H](Cc1ccccc1)C(=O)N[C@@H](CC(C)C)C(=O)N[C@@H](CS)C(=O)N[C@@H](CCCCN)C(=O)N[C@@H](CCCCN)C(=O)O` (H-KKYRIYPKFLCKK-OH), the result in experiment [1], in experiment [3], in experiment [4], in experiment [5], in experiment [6] and in experiment [7] was Active. The outcome in [9], in experiment [10], in [11] and in experiment [12] was Active. The inhibition of growth at 5.95 µM in experiment [2] came out at 48%; in [8], 52%.

Regarding `CC(C)C[C@H](NC(=O)[C@H](Cc1ccccc1)NC(=O)[C@H](CCCCN)NC(=O)[C@@H]1CCCN1C(=O)[C@@H](N)Cc1ccc(O)cc1)C(=O)N[C@@H](CS)C(=O)N[C@@H](CCCCN)C(=O)N[C@@H](CCCCN)C(=O)N1CCC[C@H]1C(=O)O` (H-YPKFLCKKP-OH), the result in experiment [3], in [5], in experiment [6], in experiment [10] and in [12] was inactive.
